These results are taken from ChEMBL document CHEMBL4765399, “Design, synthesis, and biological evaluation of 5-((8-methoxy-2-methylquinolin-4-yl)amino)-1H-indole-2-carbohydrazide derivatives as novel Nur77 modulators” (Eur J Med Chem, 2020).

Each structure is given as a SMILES string. Calls of active or inactive are those of the source. No cut-off for these calls is given here.

The target in experiment [1] is T1, Nuclear receptor subfamily 4immunitygroup A member 1 (Homo sapiens, UniProt P22736). In words: Binding affinity to Nur77 ligand binding domain (unknown origin) assessed as dissociation constant by fluorescence titration based analysis. In short, it runs like this: (§1)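 Intrinsic tryptophan fluorescence quench: 1 μM Nur77-LBD titrated with 0–4 μM ligand in about 0.2 μM steps (20 points). After 30 min at room temperature, read at 25 °C, excitation 280 nm, emission 340 nm. KD fitted to a two-state 1:1 complex model.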
T1 sequence (P22736 whole entry, the tested form may be a part): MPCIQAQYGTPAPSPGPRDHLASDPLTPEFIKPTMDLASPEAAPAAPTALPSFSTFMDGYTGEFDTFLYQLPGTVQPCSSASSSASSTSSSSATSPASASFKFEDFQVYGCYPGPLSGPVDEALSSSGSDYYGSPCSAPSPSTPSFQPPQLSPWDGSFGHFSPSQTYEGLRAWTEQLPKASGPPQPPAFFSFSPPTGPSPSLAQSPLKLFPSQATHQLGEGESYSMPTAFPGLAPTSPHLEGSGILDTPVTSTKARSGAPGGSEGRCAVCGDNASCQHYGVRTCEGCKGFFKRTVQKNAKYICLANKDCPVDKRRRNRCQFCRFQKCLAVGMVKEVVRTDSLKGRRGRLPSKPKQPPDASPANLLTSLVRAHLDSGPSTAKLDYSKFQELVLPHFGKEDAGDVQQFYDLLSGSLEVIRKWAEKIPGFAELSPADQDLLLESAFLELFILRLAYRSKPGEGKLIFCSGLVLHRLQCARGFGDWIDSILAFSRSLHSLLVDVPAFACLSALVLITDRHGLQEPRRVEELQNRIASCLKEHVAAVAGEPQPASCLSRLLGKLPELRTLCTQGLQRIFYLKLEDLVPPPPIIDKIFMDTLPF

Experiment [2] relates to HepG2. As to the kind of experiment: Upregulation of RARgamma expression in human HepG2 cells at 2 uM incubated for 2 to 12 hrs by Western blot analysis. Type of experiment: functional, cell-based. The conditions noted are these: time 2-12 hrs. In short, it runs like this: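 HepG2 cells given 2.0 µM for the indicated times. RXRα, RARγ and Nur77 detected by western blot: RIPA lysis with protease and phosphatase inhibitors, 40-80 µg protein by SDS-PAGE, nitrocellulose, 5% milk block, primary antibody overnight, HRP secondary, chemiluminescence read-out.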
In general terms: In western blotting, separated proteins are transferred to a membrane and probed.

For experiment [3], the target named is T1, Nuclear receptor subfamily 4immunitygroup A member 1. In words: Modulation of Nur77 in human HepG2 cells assessed as induction of Nur77 translocation into cytoplasm from nucleus at 2 uM incubated for 6 hrs by DAPI staining based immunofluorescence assay. The experiment is classed as cell-based. The conditions noted are these: filed as modulator. The method, boiled down: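 HepG2 exposed to 2.0 µM for set times, fixed (4% paraformaldehyde), permeabilised (0.1% Triton X-100), BSA-blocked, incubated 1 h with anti-Nur77 (1:500) then FITC or Cy3 anti-rabbit IgG; nuclei DAPI-stained; confocal imaging.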

Experiment [4] has as its system HepG2. As to the kind of experiment: Induction of morphological changes in human HepG2 cells assessed as reduction in cell number at 1 to 2 uM incubated for 6 to 12 hrs by phase contrast microscopic analysis. Type of experiment: functional, cell-based. The conditions noted are these: dose 1-2 µM, time 6-12 hrs. In short, it runs like this:
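HepG2 cells given graded concentrations; morphology monitored at set time points by phase-contrast optical microscopy.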

The subject of experiment [5] is SMMC-7721. As to the kind of experiment: Induction of apoptosis in human SMMC-7721 cells assessed as increase in cleaved PARP level at 0.5 to 2 uM incubated for 12 hrs by Western blot analysis. The conditions noted are these: dose 0.5-2 µM. The experiment is classed as functional, cell-based. In short, it runs like this: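 QGY-7703 (RPMI 1640, 10% FBS) and SMMC-7721 (DMEM) cells at 37 °C, 5% CO2, treated with graded concentrations for 12 h. RIPA lysates (40-80 µg protein) run on SDS-PAGE, transferred to nitrocellulose, immunoblotted for cleaved PARP; chemiluminescence read-out.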

The test system of experiment [6] is HepG2. As to the kind of experiment: Disruption of mitochondrial membrane potential in human HepG2 cells assessed as red fluorescence intensity at 2 uM incubated for 12 hrs by JC-1 staining based flow cytometry (reference value: 23598 units). Type of experiment: functional. Background: Flow cytometry measures light scatter and fluorescence of single cells or particles in a stream.

In experiment [7] the test system is HepG2. As to the kind of experiment: Induction of autophagy in Nur77 knockout human HepG2 cells assessed as increase in LC3-II expression at 2 uM measured after 6 to 12 hrs by Western blot analysis. The experiment is classed as functional, cell-based. The following applies: time 6-12 hrs. In short, it runs like this:
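Scrambled-control and shNur77 HepG2 given DMSO or 2.0 µM for 6 or 12 h; immunoblotting of RIPA lysates for LC3, Beclin1 and Nur77 after SDS-PAGE and nitrocellulose transfer, chemiluminescent detection.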

In experiment [8] the test system is HepG2. As to the kind of experiment: Induction of endoplasmic reticulum stress in human HepG2 cells assessed as increase in CHOP protein expression incubated for 12 hrs by Western blot analysis. The experiment is classed as functional, cell-based. The conditions noted are these: dose 0.5-2 µM. The method, boiled down:
(§2)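 HepG2, QGY-7703 and SMMC-7721 treated with graded concentrations for 12 h. Lysed in RIPA with inhibitors; 40-80 µg protein separated by SDS-PAGE, blotted to nitrocellulose, blocked 1 h in 5% milk, primary antibodies overnight (LC3, Beclin1, Bip, CHOP, TRB3), HRP secondaries, chemiluminescence.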

The test system of experiment [9] is SMMC-7721. In words: Induction of endoplasmic reticulum stress in human SMMC-7721 cells assessed as increase in TRB3 protein expression incubated for 12 hrs by Western blot analysis. Type of experiment: functional, cell-based. The conditions noted are these: dose 0.5-2 µM. In short, it runs like this: as §2
Experiment [10] has as its system HepG2. In words: Induction of endoplasmic reticulum stress in Nur77 […] human HepG2 cells assessed as CHOP protein expression at 2 uM incubated for 6 to 12 hrs by Western blot analysis. Type of experiment: functional, cell-based. The following applies: time 6-12 hrs. In short, it runs like this: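 HepG2 and shNur77 HepG2 exposed to DMSO or 2.0 µM for 6 and 12 h; lysates immunoblotted for TRB3, Bip, CHOP and Nur77 (SDS-PAGE, nitrocellulose, overnight primary antibodies, HRP secondary, chemiluminescence).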

The test system of experiment [11] is HepG2. As to the kind of experiment: Induction of endoplasmic reticulum stress in human HepG2 cells assessed as increase in p-EIF2a expression at 2 uM measured after 1 to 4 hrs by Western blot analysis. The experiment is classed as functional, cell-based. The conditions noted are these: time 1-4 hrs. The method, boiled down:
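HepG2 exposed to 2.0 µM over a time course; Nur77, Bip, p-EIF2a, TRB3 and LC3 levels followed by Western blot of RIPA lysates.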

The test system of experiment [12] is HepG2. In words: Induction of apoptosis in human HepG2 cells assessed as cleaved caspase-3 expression at 2 uM pretreated with ER stress inhibitor, 4-PBA for 2 hrs followed by incubation with compound for 12 hrs by Western blot analysis. Type of experiment: functional, cell-based. In short, it runs like this: (§3)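 HepG2 cells grown to confluence were pretreated 2 h with 2 mM 3-MA (autophagy inhibitor) or 2 mM 4-PBA (ER stress inhibitor), then exposed to compound for 12 h. Proteins (40–80 µg, RIPA lysate) were resolved by SDS-PAGE and blotted for PARP, cleaved caspase-3/-9, Bcl-2 and Bax, with chemiluminescent detection.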

Experiment [13] has as its system HepG2. In words: Induction of apoptosis in human HepG2 cells assessed as cleaved caspase-9 expression at 2 uM pretreated with ER stress inhibitor, 4-PBA for 2 hrs followed by incubation with compound for 12 hrs by Western blot analysis. Type of experiment: functional, cell-based. In short, it runs like this:
as §3

Experiment [14] deals with T1, Nuclear receptor subfamily 4immunitygroup A member 1. As to the kind of experiment: Binding affinity to Nur77 ligand binding domain (unknown origin) assessed as decrease in fluorescence intensity of protein at 332 nm at 0.2 to 4 uM by fluorescence titration based analysis. The following applies: filed as modulator, dose 0.2-4 µM. The method, boiled down:
as §1

For experiment [15], the system named is HepG2. As to the kind of experiment: Induction of apoptosis in human HepG2 cells assessed as late apoptotic cells at 1 uM incubated for 12 hrs by Annexin V-FITC/PI staining based flow cytometry (reference value: 1.1%). Type of experiment: functional.
Experiment [16] has as its system HepG2. As to the kind of experiment: Upregulation of Nur77 expression in human HepG2 cells pretreated with nuclear export inhibitor, LMB followed by incubation with compound for 12 hrs by western blot analysis. Type of experiment: functional, cell-based.
The test system of experiment [17] is HepG2. As to the kind of experiment: Antitumor activity against human HepG2 cells xenografted in BALB/c mouse assessed as induction of ER stress by measuring increase in TRB3 level in tumor tissue at 10 to 20 mg/kg/day, ip administered for 15 days by western blot analysis. Type of experiment: functional, organism-based. The following applies: dose 10-20 mg/kg/day, time 15.0 day. The method, boiled down: (§4)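 HepG2 cells (5×10^6) injected subcutaneously into flanks of 4-week-old male Balb/c nude mice. At about 100 mm³, 15 mice were randomized to vehicle, 10 or 20 mg/kg i.p. once daily for 15 days. Tumors were then excised for immunostaining of paraffin sections (5 μm) or for western blot.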
(In general: A xenograft is tissue or cells of one species grown in another, often human tumour cells in immunodeficient mice.)

Experiment [18] deals with HepG2. In words: Antitumor activity against human HepG2 cells xenografted in BALB/c mouse assessed as induction of ER stress by measuring increase in bip level in tumor tissue at 10 to 20 mg/kg/day, ip administered for 15 days by western blot analysis. Type of experiment: functional, organism-based. The conditions noted are these: dose 10-20 mg/kg/day, time 15.0 day. In short, it runs like this:
as §4

A further experiment concerns Mus musculus. In words: Induction of Nur77 expression in tumor tissue of BALB/c mouse xenografted with human HepG2 cells at 10 to 20 mg/kg/day, ip administered for 15 days by western blot analysis. The following applies: dose 10-20 mg/kg/day, time 15.0 day.

Broadly, the Kd is the free concentration of one partner at which half of the binding sites on the other are occupied at equilibrium, for simple one-to-one binding. On to `COc1cccc2c(Nc3ccc4[nH]c(C(=O)N/N=C/c5ccc(SC)cc5)cc4c3)cc(C)nc12`, for which the Kd in experiment [1] is 1.34 µM. Also, the result with HepG2 [2], with HepG2 [7], in the experiment with HepG2 [10], in the experiment on HepG2 [12] and in the experiment on HepG2 [13] was inactive. Also, the outcome (in experiment [3]; in the experiment with HepG2 [4]; in the experiment with HepG2 [11]; in [14]; with HepG2 [16]; with HepG2 [17]) was Active. Besides, the result in the experiment on HepG2 [18] and in the experiment with Mus musculus was Active. The Activity entry is “Dose-dependent effect” in the experiment on SMMC-7721 [5]; 10298 U with HepG2 [6]; “Dose-dependent effect” in the experiment on HepG2 [8]; “Dose-dependent effect” in the experiment on SMMC-7721 [9]; 16.1% in the experiment with HepG2 [15].
